High-throughput results: PubChem, The Scripps Research Institute Molecular Screening Center
Sampled rows, rich in hits. Any-hit rate of the full collection: about 1.8%.
M4 ag – human M4 muscarinic receptor agonists, primary screen, CHO-K1 cells, Fluo-8 calcium fluorescence; Muscarinic acetylcholine receptor M4 (Homo sapiens), P08173; CHO-K1 hM4/Gqi5; vehicle 0%, full acetylcholine response 100%; activation, % at 3 µM; actives 0.14% (n = 360,000); AID 624127, 2012;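 active = activation above the run mean over all test wells plus 3 SD, cut at about 32% in these data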;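 note: peak over basal fluorescence ratio per well then scaled between controls; 0% = DMSO wells and 100% = acetylcholine at EC100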
M5 antag – human M5 muscarinic receptor antagonists, primary screen, CHO cells, Fluo-8 calcium fluorescence; Muscarinic acetylcholine receptor M5 (Homo sapiens), P08912; AID 624040, 2012; inhibition, % at 3 µM; actives 0.59% (n = 360,000); CHO-hM5 cells, ACh EC80;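 active = inhibition above a per-plate cutoff, the mean of that plate's test compounds plus 3 SD, cut at about 27% in these data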;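 note: 0% = acetylcholine EC80 with DMSO and 100% = DMSO without agonist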
Target sequence (P08912 whole entry, looked up): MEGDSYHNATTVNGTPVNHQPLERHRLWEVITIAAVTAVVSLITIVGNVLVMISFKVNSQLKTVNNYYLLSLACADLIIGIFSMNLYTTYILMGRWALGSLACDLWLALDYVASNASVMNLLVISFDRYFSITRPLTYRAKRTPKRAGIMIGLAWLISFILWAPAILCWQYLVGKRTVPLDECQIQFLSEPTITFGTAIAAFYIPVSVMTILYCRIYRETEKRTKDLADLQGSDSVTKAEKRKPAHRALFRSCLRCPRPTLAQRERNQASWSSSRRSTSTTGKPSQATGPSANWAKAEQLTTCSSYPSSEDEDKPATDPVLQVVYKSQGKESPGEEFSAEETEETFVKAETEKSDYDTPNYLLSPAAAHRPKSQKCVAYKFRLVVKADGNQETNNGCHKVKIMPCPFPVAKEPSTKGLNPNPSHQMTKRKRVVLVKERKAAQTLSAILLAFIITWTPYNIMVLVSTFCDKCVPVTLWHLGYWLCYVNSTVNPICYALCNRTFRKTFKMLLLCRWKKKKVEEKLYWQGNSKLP
CHRM5 agonist – human M5 muscarinic receptor agonists, primary screen, CHO-K1 cells, Fluo-8 calcium fluorescence. Muscarinic acetylcholine receptor M5 (Homo sapiens), P08912. CHO-K1 hM5 cells; 0% DMSO wells, 100% maximal acetylcholine response. activation, % at 3 µM. actives 0.19% (n = 360,000);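 active = activation above the run's mean over test compounds plus 3 SD, cut at about 23% in these data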;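 note: signal is peak over basal fluorescence ratio across the kinetic read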
M5 PAM – human M5 muscarinic receptor positive allosteric modulators, primary screen, CHO-K1 cells, Fluo-8 calcium fluorescence | CHO-K1 hM5, ACh EC20 PAM; 0% = ACh EC20, 100% = ACh EC100 | Muscarinic acetylcholine receptor M5 (Homo sapiens), P08912 | activation, % at 3 µM | AID 624038, 2012 | actives 0.3% (n = 360,000);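 active = activation above the run cutoff, the mean activation of all test compounds plus 3 SD, cut at about 18% in these data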
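Replicates: One well per compound, no replicates | System: Human M5 receptor in CHO-K1 cells | Benchmarks: Low control EC20 acetylcholine (0%), high control EC100 acetylcholine (100%) | Probe or stimulus: Acetylcholine, EC20 level | Times: Fluo-8 loading 80 min at 37 °C plus 30 min room temperature | Signal: Intracellular calcium via Fluo-8 fluorescence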
M4 antag – human M4 muscarinic receptor antagonists, primary screen, CHO cells, Fluo-8 calcium fluorescence; Muscarinic acetylcholine receptor M4 (Homo sapiens), P08173; CHO-hM4 cells, ACh EC80; inhibition, % at 3 µM; actives 0.73% (n = 360,000);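 active = inhibition above its plate's cutoff, the mean inhibition of sample wells plus 3 SD, cut at about 27% in these data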;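 note: 0% = acetylcholine EC80 with DMSO and 100% = DMSO without agonist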
CHRM4 PAM – human M4 muscarinic receptor positive allosteric modulators, primary screen, CHO-K1 cells, Fluo-8 calcium fluorescence; Muscarinic acetylcholine receptor M4 (Homo sapiens), P08173; CHO-K1 hM4/Gqi5, ACh EC20; 0% = ACh EC20, 100% = maximal ACh; activation, % at 3 µM; actives 0.4% (n = 360,000); AID 624126, 2012;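 active = activation above its plate's cutoff, the mean activation of sample wells plus 3 SD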
An asterisk follows results filed as active; ! = not confirmed by another sample.

SMILES | M4 ag | M5 antag | CHRM5 agonist | M5 PAM | M4 antag | CHRM4 PAM
COc1ccc(NC(=O)Nc2cccc([N+](=O)[O-])c2)cc1Cl | 15 | 31* | 5 | -19 | 14 | -12
O=C(NCc1cccc(Br)c1)C1CC2Cn3c(nc4ccccc43)C2N1c1ccccc1 (centres undefined) | 2 | 3 | -3 | 11 | 1 | 2
CCC(=O)N1CCCC(C)(C(=O)Nc2ccc(C)c(C)c2)C1 (centres undefined) | 1 | 10 | 1 | -4 | 9 | -8
NC(Cc1ccc(C(F)(F)F)cc1)c1csc(NC(=O)NCCc2ccccc2)n1 (centres undefined) | 39* | 4 | 4 | 4 | 41* | -8
CCOc1ccc(CCNC(=O)c2cccc(S(=O)(=O)N3CCN(C(C)=O)CC3)c2)cc1OCC | 2 | 5 | 3 | -2 | -7 | 10
Cc1cc(C(=O)CN2C(=O)NC(C)(c3ccccc3)C2=O)c(C)n1CC1CCCO1 (centres undefined) | 3 | 3 | 2 | -2 | 27* | 18
O=C(c1cnn2c(C(F)F)cc(C3CC3)nc12)N1CCc2ccccc2C1 | 11 | 12 | 0 | -17 | -6 | -12
Cc1cccc(N2C(=O)CN=C2Nc2nc(C)cc(C)n2)c1 | 1 | -1 | -5 | -7 | -15 | 18*
COc1ccc(NC(=O)CSc2nnnn2C)cc1 | 6 | 10 | 0 | 0 | 1 | 0
CC1=CC(C)(C)N(C(=O)c2ccccc2)c2ccccc21 | -4 | -1 | 0 | 2 | -11 | 7
O=C(Nc1ccc(-c2nc3ccccc3s2)c(O)c1)C1=COCCO1 | -2 | -12 | 1 | 3 | -24 | 9
Oc1ccc(N=Nc2c(O)ccc3ccccc23)cc1 | 1 | 10 | 1 | -2 | 12 | 31*
O=C(NCc1ccccn1)C(=O)N/N=C/c1ccccc1O | -1 | -3 | -4 | 4 | 47* | -8
Cc1occc1C(=O)NC(C)CCc1ccccc1 (centres undefined) | 0 | -1 | -1 | 3 | 4 | -1
CCCn1c(N)c(C(=O)CSc2nc(N)cc(=O)[nH]2)c(=O)n(C)c1=O | 1 | 10 | 5 | -14 | 11 | -1
NC(=O)c1ncn([C@@H]2O[C@H](CNCc3cc(Cl)ccc3OCc3ccc(Cl)cc3)[C@@H](O)[C@H]2O)n1 | 0 | -1 | 1 | 1 | -5 | 4
CCC1(c2ccc(F)cc2)NC(=O)N(CC(=O)N2c3ccccc3CC2C)C1=O (centres undefined) | 18 | 0 | 29* | 1 | -6 | 1
O=C(CNC(=O)c1ccc(Cl)cc1)NC(CO)c1ccccc1 (centres undefined) | 0 | 2 | 0 | -1 | 3 | -4
CN(C)Cc1ccccc1CCc1ccccc1 | 1 | 30* | -18 | -29 | 31* | -14
Cc1c(C)c2cc(Cl)c(O)c(CN3CCCC(C)C3)c2oc1=O (centres undefined) | -1 | 0 | -7 | 1 | 28* | -20
Cc1cccc(NC(=O)CSCc2nc3c(nnn3Cc3ccc(F)cc3)c(=O)[nH]2)c1C | 1 | 6 | 0 | 3 | -1 | 0
Cc1ccc(NC(=O)CS(=O)(=O)c2cn(CC(=O)N3CCOCC3)c3ccccc23)cc1 | 2 | -9 | -3 | 3 | 36* | 25
COc1ccc(C(=O)N/N=C2\SCC(=O)N2Cc2ccc3c(c2)OCO3)c(OC)c1 | 1 | 31* | -3 | -8 | -1 | 1
CNC(=O)c1ccc(NC(=O)C2CCN(S(=O)(=O)c3cccc(C(F)(F)F)c3)CC2)cc1 | 0 | -10 | 0 | 19* | -11 | 6
C=CCOc1ccc(/C=C/C(=O)OCC(=O)N(C)CC(=O)Nc2ccccc2Cl)cc1 | 6 | 8 | -3 | -1 | 2 | -9
SMILES | M4 ag | M5 antag | CHRM5 agonist | M5 PAM | M4 antag | CHRM4 PAM
COc1cccc2c1C(=O)c1c(O)c3c(c(O)c1C2=O)C[C@@](O)(C(=O)CO)C[C@@H]3O[C@H]1C[C@H](N)[C@H](O)[C@H](C)O1 | 15 | 15 | 8 | -11 | 6 | -7
Cc1nc(-c2ccccc2)sc1C1(C)CC(c2ccc(OC(F)(F)F)cc2)=NO1 (centres undefined) | 1 | -4 | 1 | 18* | -23 | 7
Cc1n[nH]c(C)c1N1C(=O)c2cccc3c(N4CCCCCC4)ccc(c23)C1=O | 85* | 54* | 76* | -21 | 41* | -29
CC(C)CCNc1nc(N)c([N+](=O)[O-])c(NCCO)n1 | 1 | -14 | 19 | 19* | -12 | 19
O=C(Nc1ccc(Cl)cc1)c1ccc(-n2cncn2)c([N+](=O)[O-])c1 | 24 | 15 | 6 | -12 | 29* | -14
COC(=O)[C@]12CCCCC=C1N(CCc1ccc(OC)c(OC)c1)C(=O)[C@H](CC(=O)NCCCCc1ccccc1)C2 | 20 | 22 | 3 | -17 | 4 | -9
O=C1C[C@@H](c2ccc(O)cc2)Oc2cc(O)cc(O)c21 | 1 | -2 | 8 | 11 | -10 | 4
Cc1ccc2c(c1)cc1c(=O)n(CC(=O)N(C)c3ccccc3)nc(C)n12 | 2 | -12 | 1 | 5 | 3 | 16*
O=C(c1ccc([N+](=O)[O-])cc1)N(Cc1ccc(Cl)cc1Cl)N1C(=O)CCCC1=O | 1 | -1 | -1 | 2 | 67* | 0
CCN1CCN(c2ccc(S(=O)(=O)N3CCOCC3)cc2NC(=O)C(C)Oc2ccc(Cl)cc2)CC1 (centres undefined) | 1 | 11 | -4 | -3 | 6 | 4
COc1ccc(C)cc1S(=O)(=O)N1CCN(C(=O)c2ncoc2-c2ccc(C)cc2)CC1 | 9 | 11 | -5 | -8 | 0 | -4
CC[C@H](C)Cc1cn([C@@H](CCCCNC(=O)OC(C)(C)C)C(=O)NCCCCCCCCCCC(=O)N2CCN(C(=O)OC(C)(C)C)CC2)nn1 | 25 | 9 | -2 | -21 | 28* | -15
COc1ccccc1CNC(=O)C1CCC(CNS(=O)(=O)c2ccc(F)cc2)CC1 (centres undefined) | 2 | -3 | -5 | 4 | 0 | -8
NCCCC(=O)N1c2ccccc2Sc2ccccc21 | 1 | 67* | -4 | -24 | 42* | -14
Cc1ccccc1CSc1nc2c(c(=O)[nH]1)CCC2 | -2 | -3 | 3 | -4 | -8 | 37*
